Drawing on ChEMBL document CHEMBL4406874, “One-pot synthesis of novel tert-butyl-4-substituted phenyl-1H-1,2,3-triazolo piperazine/piperidine carboxylates, potential GPR119 agonists” (Bioorg Med Chem Lett, 2019), this text covers EC50 for 15 compounds.

This assay concerns the target T1, Glucose-dependent insulinotropic receptor (Homo sapiens, UniProt Q8TDV5).
T1 sequence (Q8TDV5 whole entry): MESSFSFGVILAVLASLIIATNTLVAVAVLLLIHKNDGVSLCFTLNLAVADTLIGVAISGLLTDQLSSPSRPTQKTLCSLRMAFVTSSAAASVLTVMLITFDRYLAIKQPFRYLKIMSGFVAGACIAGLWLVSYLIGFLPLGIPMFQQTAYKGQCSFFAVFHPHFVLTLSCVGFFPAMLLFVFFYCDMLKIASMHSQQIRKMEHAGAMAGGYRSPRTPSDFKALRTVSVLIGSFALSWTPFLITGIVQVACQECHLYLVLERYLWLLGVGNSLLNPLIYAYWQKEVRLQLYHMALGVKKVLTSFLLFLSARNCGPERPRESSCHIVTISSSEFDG
Put plainly: Agonist activity at recombinant human GPR119 expressed in HEK293 cells after 24 hrs by steady-glo luciferase assay. The class given is cell-based. In a few lines: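 HEK-293 cells stably carrying GPR119 plus a CRE-luciferase reporter, seeded at 10,000 cells/well and cultured 24 h before compound addition at 0.1 nM to 1mM. DMSO served as negative control and AR231453 as reference agonist. Luciferase signal was read after a further 24 h as a surrogate for cAMP elevation.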
Broadly, the EC50 is the concentration giving half of the maximal effect. For the compound `CC(C)(C)OC(=O)N1CCC(OC(=O)c2cn(-c3ccc(C#N)cc3F)nn2)CC1`, the concentration giving a half-maximal response (EC50) turned out to be 3.59 nM.
Under `CC(C)(C)OC(=O)N1CCN(C(=O)c2cn(-c3nc4ccccc4s3)nn2)CC1` stands 7.12 nM; under `CC(C)c1noc(C2CCN(c3ncnc(Nc4ccc(S(C)(=O)=O)cc4F)c3[N+](=O)[O-])CC2)n1`, 4.78 nM; under `CC(C)(C)OC(=O)N1CCC(OC(=O)c2cn(-c3nc4ccccc4s3)nn2)CC1`, 8.17 nM.
Turning to `CC(C)(C)OC(=O)N1CCN(C(=O)c2cn(-c3ccc(C(F)(F)F)cc3)nn2)CC1`, the EC50 was 13.6 nM.
Under `CC(C)(C)OC(=O)N1CCN(C(=O)c2cn(-c3ccc(Cl)c(C(F)(F)F)c3)nn2)CC1` stands 12.3 nM; under `CC(C)(C)OC(=O)N1CCC(OC(=O)c2cn(-c3ccc(Cl)c(C(F)(F)F)c3)nn2)CC1`, 12.3 nM.
Take `CC(C)(C)OC(=O)N1CCC(OC(=O)c2cn(-c3ccc(S(C)(=O)=O)cc3F)nn2)CC1`: the EC50 amounted to 14 nM.
With `CC(C)(C)OC(=O)N1CCN(C(=O)c2cn(-c3ccc(C#N)cc3F)nn2)CC1`, the concentration for a half-maximal effect (EC50) was determined as 4.21 nM.
Regarding `CC(C)(C)OC(=O)N1CCN(C(=O)c2cn(-c3ccc(S(C)(=O)=O)cc3)nn2)CC1`, the half-maximal effective concentration (EC50) was determined as 3.12 nM.
On to `CC(C)(C)OC(=O)N1CCN(C(=O)c2cn(-c3ccc(C(F)(F)F)cc3Cl)nn2)CC1`, for which the concentration giving a half-maximal response (EC50) was 8.78 nM.
On to `CC(C)(C)OC(=O)N1CCC(OC(=O)c2cn(-c3ccc(C(F)(F)F)cc3Cl)nn2)CC1`, for which the concentration giving a half-maximal response (EC50) came out at 11.1 nM.
Under `CC(C)(C)OC(=O)N1CCC(OC(=O)c2cn(-c3ccc(S(C)(=O)=O)cc3)nn2)CC1` stands 3.67 nM; under `CC(C)(C)OC(=O)N1CCN(C(=O)c2cn(-c3ccc(S(C)(=O)=O)cc3F)nn2)CC1`, 12.4 nM.
For the compound `CC(C)(C)OC(=O)N1CCC(OC(=O)c2cn(-c3ccc(C(F)(F)F)cc3)nn2)CC1`, the concentration giving a half-maximal response (EC50) is 10.4 nM.
